From ChEMBL document CHEMBL1153269, “Design and synthesis of new hydroxyethylamines as inhibitors of D-alanyl-D-lactate ligase (VanA) and D-alanyl-D-alanine ligase (DdlB)” (Bioorg Med Chem Lett, 2009) come the findings set out here.

Assay [1] addresses T1, Vancomycin/teicoplanin A-type resistance protein VanA (Enterococcus faecium) (UniProt P25051).
T1 sequence (whole entry): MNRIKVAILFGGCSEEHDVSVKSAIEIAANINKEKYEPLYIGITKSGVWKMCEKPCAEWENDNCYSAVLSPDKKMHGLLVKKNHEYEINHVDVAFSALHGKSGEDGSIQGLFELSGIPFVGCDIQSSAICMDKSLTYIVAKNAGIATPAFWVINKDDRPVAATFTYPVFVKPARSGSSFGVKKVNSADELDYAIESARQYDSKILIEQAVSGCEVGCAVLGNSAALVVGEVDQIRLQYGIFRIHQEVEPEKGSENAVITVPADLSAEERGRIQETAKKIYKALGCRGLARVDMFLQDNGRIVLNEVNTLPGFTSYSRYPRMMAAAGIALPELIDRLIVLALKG
The assay is described as follows: Inhibition of Enterococcus faecium VanA at 10 mM by pyruvate kinase/lactate dehydrogenase coupled assay. Put shortly:
(§1)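 VanA measured by NADH depletion at 340 nm via PK/LDH coupling, 37 °C. Buffer 100 mM Hepes pH 7.5, 10 mM MgCl2, 10 mM KCl, 10% (v/v) DMSO ± compound; 2 mM PEP, 0.2 mM ATP, PK, LDH, NADH; substrates 8 mM D-Ala and 1.78 mM D-Lac; started by adding VanA.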

In assay [2] the test system is Escherichia coli. The assay is described as follows: Inhibition of Escherichia coli […] at 10 mM by pyruvate kinase/lactate dehydrogenase coupled assay.
Assay [3] deals with T1, Vancomycin/teicoplanin A-type resistance protein VanA (Enterococcus faecium). Description: Inhibition of Enterococcus faecium VanA at 500 uM by pyruvate kinase/lactate dehydrogenase coupled assay. The gist of the method: as §1
Assay [4] concerns the target T2, Vancomycin/teicoplanin A-type resistance protein VanA (Enterococcus faecium, UniProt P25051).
T2 sequence (P25051 whole entry): T1 sequence (whole entry)
Description: Inhibition of Enterococcus faecium VanA by pyruvate kinase/lactate dehydrogenase coupled assay. The gist of the method: as §1

The subject of assay [5] is Escherichia coli. Description: Inhibition of Escherichia coli […] at 500 uM by pyruvate kinase/lactate dehydrogenase coupled assay.
A short description of assay [6]: Inhibition of Escherichia coli […] by pyruvate kinase/lactate dehydrogenase coupled assay.

Active and inactive are the calls of the source. No cut-off for these calls is given here.

In the case of `O=S(=O)(NCC(O)CN1CCOCC1)c1ccc(F)cc1` (stereo unspecified), the outcome (in assay [1]; in the assay on Escherichia coli [2]) was inactive.
For `O=P(O)(O)OC(CNS(=O)(=O)c1ccc(F)cc1)CN1CCOCC1` (stereo unspecified), the inhibition (commonly the share of the control response that was lost under treatment) came out at 75% in assay [3] and 77% in the assay on Escherichia coli [5]. Further, the IC50 (as a rule, the concentration needed to halve the response being measured) in assay [4] amounted to 290 µM; in assay [6], 136 µM.
Take `COc1ccc(S(=O)(=O)NCC(CN2CCOCC2)OP(=O)(O)O)cc1` (stereo unspecified): the inhibition (in assay [3]; in the assay on Escherichia coli [5]) was 83% in each case. For the same compound, the figures for the IC50 in assay [4] and in assay [6] were 224 µM and 110 µM, respectively.
Compound `O=P(O)(Oc1ccccc1)OC(CNS(=O)(=O)c1ccc(F)cc1)CN1CCOCC1` (stereo unspecified) displayed an inhibition in assay [3] of 65%. The inhibition entry with Escherichia coli [5] was “inactive”.
For `COc1ccc(S(=O)(=O)NCC(CN2CCOCC2)OP(=O)(O)Oc2ccccc2)cc1` (stereo unspecified), the inhibition result (in assay [3]; with Escherichia coli [5]) was “inactive” each time.
For the compound `COc1ccc(S(=O)(=O)NCC(O)CN2CCOCC2)cc1` (stereo unspecified), the result (in assay [1]; in the assay with Escherichia coli [2]) was inactive.
